The values that follow come from PMC3291815 (Circulation Research, 2011).

Sequences and labels used below:
B1: CD40L (recombinant, His- and c-myc-tag fusion protein, E108 to L261) (ligand)
chain: ENSFEMQKGDQNPQIAAHVISEASSKTTSVLQWAEKGYYTMSNNLVTLENGKQLTVKRQGLYYIYAQVTFCSNREASSQAPFIASLCLKSPGRFERILLRAANTHSSAKPCGQQSIHLGGVFELQPGASVFVNVTDPSQVSHGTGFTSFGLLKL
B2: cM7, cyclised version of peptide M7 (peptide)
peptide: CEQLKKSKTLC
modifications: disulfide 1-11

Read-outs that look alike come from different tables or passages of the source. Positions of bridges follow the written chain, without caps; N, C: chain ends. No end group written: not given here.

In series [1] the target is T1, CD40L-Mac-1 I-domain interaction (Homo sapiens, UniProt P29965).
T1 sequence (P29965 108-261): B1 chain
Format: binding. In a few lines:
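Recombinant CD40L (residues E108–L261, His- and c-myc-tagged) was incubated with immobilized Mac-1 I-domain alongside a range of cyclized peptide or scrambled peptide concentrations. Bound CD40L was detected with anti-c-myc-HRP and TMB substrate by colorimetric read-out. Anti-CD40L (100 μg/ml) and saline served as controls.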

Series [2] is classed as in vivo, C57BL/6J mice. The following applies: after intraperitoneal injection, FITC-coupled peptide, plasma fluorescence. In a few lines:
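C57BL/6J mice received a single intraperitoneal injection of FITC- or TAMRA-labelled cyclized peptide or its scrambled control, at 100 or 200 μg. Plasma samples were collected at set time points, and peptide level was followed by plasma fluorescence.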

Series [3] concerns Murine fibroblasts over-expressing CD40L. Format: cell-based. The following applies: flow cytometry; not to mock-transfected control cells.
The target of series [4] is T2, Mac-1 I-domain (recombinant, His-tag fusion protein, R115 to S340) (UniProt P11215 131-356). Put plainly: SPR. (In general: Surface plasmon resonance follows binding to a sensor surface in real time, without labels.)
In series [5] the target is T2, Mac-1 I-domain (recombinant, His-tag …). In words: SPR. This is another data set of the same source.
Series [6] concerns the target B1. In words: dynamic cell adhesion assay.

T2 sequence (P11215 131-356): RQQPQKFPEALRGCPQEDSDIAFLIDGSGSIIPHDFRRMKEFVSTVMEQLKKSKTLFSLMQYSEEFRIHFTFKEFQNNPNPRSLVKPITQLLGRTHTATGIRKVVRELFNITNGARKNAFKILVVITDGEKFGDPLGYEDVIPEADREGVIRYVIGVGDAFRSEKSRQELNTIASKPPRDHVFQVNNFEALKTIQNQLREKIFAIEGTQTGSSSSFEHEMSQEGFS

Consider EQLKKSKTL [M7], for which, in series [1], the half-inhibitory concentration (IC50) – broadly, the concentration at which inhibition is half-maximal – lay in the range of 200 to 900 nM.
Regarding “FITC-labeled cM7: cM7 coupled to fluorescein isothiocyanate (CEQLKKSKTLC; disulfide 1-11; also: FITC coupled, site not given here)”, the “Time of highest plasma availability” value in series [2] worked out at 30 min. Besides, in series [3], the “Binding to Murine fibroblasts over-expressing CD40L” value was “concentration-dependently bound”.
Take B1: the Kd (commonly the equilibrium constant for the complex coming apart) worked out at 671 nM in series [4] and 214 nM in series [5].
For the molecule B2, in series [6], the IC50 is 206 nM.
